Measured values published in ChEMBL document CHEMBL5126600, “Discovery of the First-in-Class G9a/GLP Covalent Inhibitors” (J Med Chem, 2022).
Calls of active or inactive are those of the source.

How the values were obtained:
[1] = biological target: Histone-lysine N-methyltransferase SETD1B (Homo sapiens) (UniProt Q9UPS6); assay: Inhibition of N-terminal GST-tagged SET1B (1629 to 1923 residues) (unknown origin) expressed in Escherichia coli at 1 uM using 3H-SAM as a substrate relative to control
Summary of the method: (§1)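 Contracted 3H-SAM methyl-transfer scintillation proximity assay against a panel of methyltransferases; compound tested at 1 μM in duplicate; inhibition expressed as percent of control enzyme activity.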

[2] = biological target: Histone-lysine N-methyltransferase NSD2 (Homo sapiens) (UniProt O96028); assay: Inhibition of NSD2 (2 to 1365 residues) (unknown origin) at 1 uM expressed in baculovirus expression system using 3H-SAM as a substrate relative to control; summary of the method: as §1
[3] = biological target: Histone-lysine N-methyltransferase, H3 lysine-36 specific (Homo sapiens) (UniProt Q96L73); assay: Inhibition of N-terminal His-tagged NSD1 (1538 to 2696 residues) (unknown origin) expressed in baculovirus expression system at 1 uM using 3H-SAM as a substrate relative to control; summary of the method: as §1
Sequence of Histone-lysine N-methyltransferase, H3 lysine-36 specific (Homo sapiens) (Q96L73 whole entry, the tested form may be a part): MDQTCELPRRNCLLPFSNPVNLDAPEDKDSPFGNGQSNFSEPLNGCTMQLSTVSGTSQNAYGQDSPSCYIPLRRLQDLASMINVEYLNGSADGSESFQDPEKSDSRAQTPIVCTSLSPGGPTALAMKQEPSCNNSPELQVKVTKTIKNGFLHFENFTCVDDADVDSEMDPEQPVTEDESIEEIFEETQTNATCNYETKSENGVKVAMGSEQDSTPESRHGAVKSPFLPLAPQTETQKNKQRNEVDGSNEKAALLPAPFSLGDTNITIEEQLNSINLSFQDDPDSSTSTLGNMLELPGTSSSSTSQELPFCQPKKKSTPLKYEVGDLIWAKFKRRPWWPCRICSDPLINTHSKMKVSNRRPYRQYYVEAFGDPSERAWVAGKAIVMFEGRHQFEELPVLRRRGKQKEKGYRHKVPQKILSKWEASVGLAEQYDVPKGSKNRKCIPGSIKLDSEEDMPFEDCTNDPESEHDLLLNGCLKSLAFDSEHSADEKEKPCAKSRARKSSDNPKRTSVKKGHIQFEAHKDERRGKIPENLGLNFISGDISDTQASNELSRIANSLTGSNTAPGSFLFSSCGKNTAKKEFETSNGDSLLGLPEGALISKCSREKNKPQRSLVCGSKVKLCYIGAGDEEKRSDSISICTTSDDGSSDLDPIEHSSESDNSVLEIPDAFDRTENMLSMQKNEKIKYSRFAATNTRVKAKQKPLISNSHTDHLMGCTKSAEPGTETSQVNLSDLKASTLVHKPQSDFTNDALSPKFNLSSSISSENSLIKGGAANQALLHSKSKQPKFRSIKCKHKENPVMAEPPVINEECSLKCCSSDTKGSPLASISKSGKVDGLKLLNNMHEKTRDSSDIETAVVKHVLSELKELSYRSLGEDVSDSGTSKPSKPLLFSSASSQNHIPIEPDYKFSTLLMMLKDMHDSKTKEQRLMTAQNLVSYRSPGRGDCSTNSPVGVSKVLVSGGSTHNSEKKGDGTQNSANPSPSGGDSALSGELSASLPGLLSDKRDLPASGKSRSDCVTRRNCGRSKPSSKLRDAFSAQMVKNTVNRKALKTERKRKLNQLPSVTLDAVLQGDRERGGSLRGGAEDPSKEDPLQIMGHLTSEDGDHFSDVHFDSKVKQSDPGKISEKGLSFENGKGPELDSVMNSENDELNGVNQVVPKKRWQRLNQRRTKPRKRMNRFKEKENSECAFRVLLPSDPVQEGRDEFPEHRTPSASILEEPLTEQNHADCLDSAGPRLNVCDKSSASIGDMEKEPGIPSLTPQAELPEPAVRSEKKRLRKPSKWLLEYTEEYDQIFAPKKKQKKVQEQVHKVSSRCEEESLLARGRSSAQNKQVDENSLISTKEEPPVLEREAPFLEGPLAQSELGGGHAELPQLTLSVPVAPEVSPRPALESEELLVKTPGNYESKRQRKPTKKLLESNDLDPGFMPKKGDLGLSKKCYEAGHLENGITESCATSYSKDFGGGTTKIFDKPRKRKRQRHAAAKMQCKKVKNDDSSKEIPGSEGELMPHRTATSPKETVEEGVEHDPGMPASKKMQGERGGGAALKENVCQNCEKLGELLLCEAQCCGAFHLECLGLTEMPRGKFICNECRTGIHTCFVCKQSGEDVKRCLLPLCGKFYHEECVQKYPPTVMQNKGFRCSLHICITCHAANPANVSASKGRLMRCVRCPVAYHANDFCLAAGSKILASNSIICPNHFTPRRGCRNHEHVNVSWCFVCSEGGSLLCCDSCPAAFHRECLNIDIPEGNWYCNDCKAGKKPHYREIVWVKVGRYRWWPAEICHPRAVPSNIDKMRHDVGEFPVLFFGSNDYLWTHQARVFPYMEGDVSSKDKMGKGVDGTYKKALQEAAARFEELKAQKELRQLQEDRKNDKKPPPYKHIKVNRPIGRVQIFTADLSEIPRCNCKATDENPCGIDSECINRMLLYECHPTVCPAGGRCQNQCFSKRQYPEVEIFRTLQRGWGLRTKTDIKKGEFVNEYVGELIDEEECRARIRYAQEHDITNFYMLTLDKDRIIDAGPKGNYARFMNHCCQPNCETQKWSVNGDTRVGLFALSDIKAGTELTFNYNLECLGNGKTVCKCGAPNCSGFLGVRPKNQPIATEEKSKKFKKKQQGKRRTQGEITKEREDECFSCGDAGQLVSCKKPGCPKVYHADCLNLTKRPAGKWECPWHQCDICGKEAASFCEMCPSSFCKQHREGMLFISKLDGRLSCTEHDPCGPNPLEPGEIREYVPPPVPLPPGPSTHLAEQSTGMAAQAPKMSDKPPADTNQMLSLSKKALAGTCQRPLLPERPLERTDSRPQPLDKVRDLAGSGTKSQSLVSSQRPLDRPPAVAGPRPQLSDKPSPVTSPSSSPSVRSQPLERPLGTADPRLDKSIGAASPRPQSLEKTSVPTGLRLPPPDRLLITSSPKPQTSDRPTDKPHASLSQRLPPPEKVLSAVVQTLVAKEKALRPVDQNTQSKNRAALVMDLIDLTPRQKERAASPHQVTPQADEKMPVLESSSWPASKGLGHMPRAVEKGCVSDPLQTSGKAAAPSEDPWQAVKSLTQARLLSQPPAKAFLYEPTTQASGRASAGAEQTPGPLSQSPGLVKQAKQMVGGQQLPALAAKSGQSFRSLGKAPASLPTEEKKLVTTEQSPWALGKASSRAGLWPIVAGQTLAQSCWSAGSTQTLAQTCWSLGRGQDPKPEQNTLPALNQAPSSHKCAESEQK

[4] = biological target: T1, Histone-lysine N-methyltransferase EHMT2 (Homo sapiens) (UniProt Q96KQ7); assay: Inhibition of human G9a (913 to 1193 residues) assessed as covalent modification by measuring G9a adduct formation at 50 uM incubated for 1 hr by mass spectrometry relative to control
T1 sequence (whole entry): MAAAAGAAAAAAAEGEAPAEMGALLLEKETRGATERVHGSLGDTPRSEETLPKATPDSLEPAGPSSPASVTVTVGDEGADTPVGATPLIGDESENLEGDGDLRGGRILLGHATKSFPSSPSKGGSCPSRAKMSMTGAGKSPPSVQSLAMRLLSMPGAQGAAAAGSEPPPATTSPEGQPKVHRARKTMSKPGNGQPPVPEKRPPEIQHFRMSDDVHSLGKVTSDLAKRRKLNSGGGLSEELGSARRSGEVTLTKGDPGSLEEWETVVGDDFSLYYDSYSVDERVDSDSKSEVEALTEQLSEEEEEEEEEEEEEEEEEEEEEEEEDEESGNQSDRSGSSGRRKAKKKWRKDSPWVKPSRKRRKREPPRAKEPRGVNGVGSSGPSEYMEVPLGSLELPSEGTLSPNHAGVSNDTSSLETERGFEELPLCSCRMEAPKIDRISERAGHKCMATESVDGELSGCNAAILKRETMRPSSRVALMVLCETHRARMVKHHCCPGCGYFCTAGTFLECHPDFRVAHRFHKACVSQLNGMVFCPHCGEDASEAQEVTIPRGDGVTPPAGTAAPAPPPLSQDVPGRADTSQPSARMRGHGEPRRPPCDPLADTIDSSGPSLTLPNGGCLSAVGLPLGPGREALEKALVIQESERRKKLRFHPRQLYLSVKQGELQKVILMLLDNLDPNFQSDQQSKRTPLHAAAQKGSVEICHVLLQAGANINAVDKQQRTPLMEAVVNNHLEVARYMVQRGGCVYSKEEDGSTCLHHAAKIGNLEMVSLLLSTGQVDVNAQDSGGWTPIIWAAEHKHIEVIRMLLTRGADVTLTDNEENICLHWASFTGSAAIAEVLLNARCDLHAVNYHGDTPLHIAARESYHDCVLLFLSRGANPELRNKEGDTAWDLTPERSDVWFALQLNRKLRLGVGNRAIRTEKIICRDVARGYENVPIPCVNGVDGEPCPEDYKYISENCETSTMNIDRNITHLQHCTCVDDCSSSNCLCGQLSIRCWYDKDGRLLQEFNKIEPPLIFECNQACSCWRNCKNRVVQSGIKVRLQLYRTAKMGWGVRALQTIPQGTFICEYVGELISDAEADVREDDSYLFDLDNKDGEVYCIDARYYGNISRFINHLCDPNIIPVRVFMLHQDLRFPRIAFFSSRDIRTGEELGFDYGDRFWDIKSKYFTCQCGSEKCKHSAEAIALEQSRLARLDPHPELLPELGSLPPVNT
Summary of the method: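 Purified G9a or GLP catalytic domain (5 μM) in 50 mM Tris-HCl pH 7.5, 150 mM NaCl incubated with 50 μM compound or DMSO at room temperature (1 h, or 30 and 60 min in time course); intact mass by ESI LC/MS-TOF; adduct % = adduct/(protein + adduct) × 100.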

[5] = biological target: Histone-lysine N-methyltransferase SUV39H1 (Homo sapiens) (UniProt O43463); assay: Inhibition of N-terminal fusion protein with C-terminal His-tagged SUV39H1 (44 to 412 residues) (unknown origin) expressed in Escherichia coli at 1 uM using 3H-SAM as a substrate relative to control; summary of the method: as §1
Sequence of Histone-lysine N-methyltransferase SUV39H1 (Homo sapiens) (O43463 whole entry, the tested form may be a part): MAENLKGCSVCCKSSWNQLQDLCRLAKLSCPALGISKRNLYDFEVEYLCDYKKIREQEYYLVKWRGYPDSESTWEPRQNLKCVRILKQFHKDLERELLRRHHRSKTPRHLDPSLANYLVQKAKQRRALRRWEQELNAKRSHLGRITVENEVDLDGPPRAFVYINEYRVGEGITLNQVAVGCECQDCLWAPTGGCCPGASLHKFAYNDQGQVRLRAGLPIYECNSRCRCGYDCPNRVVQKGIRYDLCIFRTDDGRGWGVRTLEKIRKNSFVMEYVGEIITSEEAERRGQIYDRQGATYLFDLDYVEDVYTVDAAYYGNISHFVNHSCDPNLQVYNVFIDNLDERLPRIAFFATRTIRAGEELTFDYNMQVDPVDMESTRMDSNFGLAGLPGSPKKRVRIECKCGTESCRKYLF

[6] = biological target: Histone-lysine N-methyltransferase SMYD3 (Homo sapiens) (UniProt Q9H7B4); assay: Inhibition of recombinant human C-terminal His-tagged SMYD3 (2 to 428 residues) expressed in Sf9 insect cells at 1 uM using 3H-SAM as a substrate relative to control; summary of the method: as §1
Sequence of Histone-lysine N-methyltransferase SMYD3 (Homo sapiens) (Q9H7B4 whole entry, the tested form may be a part): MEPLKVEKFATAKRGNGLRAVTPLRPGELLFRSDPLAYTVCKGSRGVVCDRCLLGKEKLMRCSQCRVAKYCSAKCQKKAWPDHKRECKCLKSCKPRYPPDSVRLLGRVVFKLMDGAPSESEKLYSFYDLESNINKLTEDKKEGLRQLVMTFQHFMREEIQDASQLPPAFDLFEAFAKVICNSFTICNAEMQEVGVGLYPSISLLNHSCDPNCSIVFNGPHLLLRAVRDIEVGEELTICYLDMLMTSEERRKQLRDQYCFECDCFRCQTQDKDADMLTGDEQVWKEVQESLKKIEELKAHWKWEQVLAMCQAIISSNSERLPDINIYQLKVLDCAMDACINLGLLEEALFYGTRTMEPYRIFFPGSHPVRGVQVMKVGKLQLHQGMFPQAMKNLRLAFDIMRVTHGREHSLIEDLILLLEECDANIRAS

[7] = biological target: Protein arginine N-methyltransferase 6 (Homo sapiens) (UniProt Q96LA8); assay: Inhibition of N-terminal His-tagged full-length recombinant PRMT6 (2 to 375 residues) (unknown origin) expressed in baculovirus expression system at 1 uM using 3H-SAM as a substrate relative to control; summary of the method: as §1
Sequence of Protein arginine N-methyltransferase 6 (Homo sapiens) (Q96LA8 whole entry, looked up, the tested form may be a part): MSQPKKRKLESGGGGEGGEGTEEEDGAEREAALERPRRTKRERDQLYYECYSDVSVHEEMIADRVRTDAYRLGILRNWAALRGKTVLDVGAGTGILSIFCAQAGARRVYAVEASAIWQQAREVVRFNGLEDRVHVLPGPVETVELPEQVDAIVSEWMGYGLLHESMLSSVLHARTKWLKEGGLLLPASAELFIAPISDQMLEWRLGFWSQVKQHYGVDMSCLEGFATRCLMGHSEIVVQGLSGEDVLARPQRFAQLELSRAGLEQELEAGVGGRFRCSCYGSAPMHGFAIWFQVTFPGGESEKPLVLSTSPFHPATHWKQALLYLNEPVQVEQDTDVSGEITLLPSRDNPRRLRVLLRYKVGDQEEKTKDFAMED

MDA-MB-231 = assay: Down regulation of H3K9 dimethylation in human MDA-MB-231 cells after 24 to 72 hrs by Western blot analysis; assay type: functional, cell-based; settings: dose 0.2-5 µM, time lower […], time upper 72.0 hrs, DDE = dose-dependent effect
[8] = biological target: Histone-lysine N-methyltransferase SETD7 (Homo sapiens) (UniProt Q8WTS6); assay: Inhibition of N-terminal and GST-tagged C-terminal His-tagged SET7/9 (2 to 366 residues) (unknown origin) expressed in Escherichia coli at 1 uM using 3H-SAM as a substrate relative to control; summary of the method: as §1
Sequence of Histone-lysine N-methyltransferase SETD7 (Homo sapiens) (Q8WTS6 whole entry, the tested form may be a part): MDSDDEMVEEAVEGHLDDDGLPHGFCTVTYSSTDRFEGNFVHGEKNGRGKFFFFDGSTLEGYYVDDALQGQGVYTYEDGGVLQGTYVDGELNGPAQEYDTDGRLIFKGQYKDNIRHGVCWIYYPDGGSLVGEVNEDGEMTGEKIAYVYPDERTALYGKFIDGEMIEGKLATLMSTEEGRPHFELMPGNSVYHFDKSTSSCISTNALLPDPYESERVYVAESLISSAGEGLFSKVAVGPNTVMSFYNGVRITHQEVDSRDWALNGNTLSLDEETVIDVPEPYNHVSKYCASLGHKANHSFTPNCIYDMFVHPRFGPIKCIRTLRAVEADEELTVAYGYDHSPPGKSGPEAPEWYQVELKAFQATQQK

K562 = assay: Down regulation of H3K9 dimethylation in human K562 cells at 0.2 to 5 uM incubated for 48 hrs by Western blot analysis; assay type: functional, cell-based; settings: dose 0.2-5 µM

C=CC(=O)Nc1cc(NC2CCN(C(C)C)CC2)c2cc(OC)c(OCCCN3CCCC3)cc2n1
active: Activity (MDA-MB-231) Dde | Activity (K562)
50%: inhibition [4]
< 50%: inhibition [1] | inhibition [2] | inhibition [3] | inhibition [5] | inhibition [6] | inhibition [7] | inhibition [8]
